This note sets out measurements from PubChem BioAssay AID623986 (Vanderbilt High Throughput Screening Facility, 2012).

Molecules are shown by their SMILES. Activity calls are given as the source filed them. No rule for the calls is given here.

This experiment addresses Potassium voltage-gated channel subfamily KQT member 4 (Homo sapiens) (UniProt P56696). In words: KCNQ4 potassium channel activity – cell-based, human, thallium flux, concentration-response, selectivity assay for GIRK activator project, dose response (AID 623986). The following applies: T-REx-293 hKv7.4, thallium flux FluoZin-2 fluorescence; series mostly up to 100 µM. A digest of the protocol: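 System: T-REx-293 cells stably expressing human Kv7.4 potassium channel | Read-out: Post-stimulus fluorescence slope, XE-991 baseline subtracted, as % vehicle | Incubation: Dye loading ~60 min room temperature, compound pretreatment 4 min | Detection: FluoZin-2 thallium flux fluorescence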

Sequence of Potassium voltage-gated channel subfamily KQT member 4 (Homo sapiens) (P56696 whole entry, looked up): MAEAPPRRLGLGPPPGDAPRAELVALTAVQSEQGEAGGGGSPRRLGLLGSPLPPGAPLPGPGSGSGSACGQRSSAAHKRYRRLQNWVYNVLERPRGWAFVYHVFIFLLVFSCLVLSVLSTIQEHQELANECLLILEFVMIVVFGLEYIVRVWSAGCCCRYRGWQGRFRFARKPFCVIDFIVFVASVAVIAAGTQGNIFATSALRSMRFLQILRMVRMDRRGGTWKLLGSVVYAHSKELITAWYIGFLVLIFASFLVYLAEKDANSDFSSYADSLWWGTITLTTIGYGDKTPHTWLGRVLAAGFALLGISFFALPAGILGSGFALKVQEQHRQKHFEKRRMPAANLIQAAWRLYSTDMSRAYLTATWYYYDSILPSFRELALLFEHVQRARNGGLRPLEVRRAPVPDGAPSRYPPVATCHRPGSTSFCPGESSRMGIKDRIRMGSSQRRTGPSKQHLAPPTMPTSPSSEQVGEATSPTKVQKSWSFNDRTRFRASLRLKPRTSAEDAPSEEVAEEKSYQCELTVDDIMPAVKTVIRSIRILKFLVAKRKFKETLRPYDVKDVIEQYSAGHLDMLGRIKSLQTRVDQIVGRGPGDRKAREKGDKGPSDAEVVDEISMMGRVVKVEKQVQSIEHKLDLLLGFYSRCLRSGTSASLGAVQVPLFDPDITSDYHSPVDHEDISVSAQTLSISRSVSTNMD

Turning to `Cc1cc(NC(=O)Nc2ccc(F)c(F)c2)n(-c2ccccc2)n1`, the result was inactive.
